# Test results published in ChEMBL document CHEMBL4371095, “Triazole-Based Inhibitors of the Wnt/β-Catenin Signaling Pathway Improve Glucose and Lipid Metabolisms in Diet-Induced Obese Mice” (J Med Chem, 2019).
# Calls of active or inactive are those of the source. The calls are words filed in the database; no cut-off is given here.
# Tests used:
# [1] = tested on: Mus musculus; test: Effect on hepatic G6pase mRNA level in normal chow diet fed C57BL/6J mouse at 40 mg/kg, ip administered every 2 days for 11 weeks by qPCR analysis; format: ADME, organism-based; settings: in vivo
# Outline: (§1)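 Male mice, 8 weeks old, kept on normal chow throughout and dosed i.p. every 2 days in corn oil vehicle for 11 weeks. Body weight gain, liver/body weight ratio, and liver mRNA of the indicated genes were measured at sacrifice; mean ± SEM, n = 5 per group where stated.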
# [2] = Toxicity in normal chow diet fed C57BL/6J mouse assessed as serum total bilirubin level at 40 mg/kg, ip administered every 2 days for 11 weeks (reference value: 0.2 mg/dl); format: organism-based; settings: in vivo
# [3] = Toxicity in high fat diet fed C57BL/6J mouse assessed as serum total bilirubin level at 40 mg/kg, ip administered every 2 days for 11 weeks (reference value: 0.2 mg/dl); format: organism-based; settings: in vivo
# [4] = organism: Homo sapiens; test: Ratio of IC50 for Wnt/beta-catenin signaling (unknown origin) expressed in HEK293 cells harboring GSK3B siRNA to IC50 for Wnt/beta-catenin signaling (unknown origin) expressed in HEK293 cells harboring siRNA; format: cell-based
# [5] = Toxicity in normal chow diet fed C57BL/6J mouse assessed as serum triglyceride level at 40 mg/kg, ip administered every 2 days for 11 weeks (reference value: 69 +/- 2.5 mg/dl); format: organism-based; settings: in vivo
# [6] = Toxicity in high fat diet fed C57BL/6J mouse assessed as serum AST level at 40 mg/kg, ip administered every 2 days for 11 weeks (reference value: 131 +/- 15.6 U/L); format: organism-based; settings: in vivo
# [7] = tested on: HEK293; test: Inhibition of Wnt/beta-catenin signaling (unknown origin) expressed in HEK293 cells assessed as increase in GSK3beta binding to beta-catenin after 12 hrs by immunoprecipitation method; format: cell-based; settings: Homo sapiens
# [8] = tested on: HEK293; test: Inhibition of Wnt/beta-catenin signaling (unknown origin) expressed in GSK3beta knock down HEK293 cells harboring TCF/LEF-responsive luciferase assessed as luminescence at 20 nM measured after 24 hrs by luciferase reporter gene assay relative to control; format: cell-based; set-up: scale not given: the % may be the effect or the level left; settings: Homo sapiens
# Outline: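 HEK293 cells were transfected with siRNA against GSK3β, Axin or CK1α using RNAiMAX for 36 h. Cells were then treated with or without compound at 20 nM for 24 h, and TCF/LEF luciferase reporter activity was read.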
# [9] = tested on: Mus musculus; test: Decrease in hepatic FGF21 mRNA level in high fat diet fed C57BL/6J mouse at 40 mg/kg, ip administered every 2 days for 11 weeks by qPCR analysis; format: functional, organism-based
# Outline: (§2)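 Male mice, 8 weeks old, fed a 45% kcal fat diet for 6 weeks, then dosed i.p. every 2 days in corn oil vehicle for 11 weeks. Liver mRNA of the indicated genes was quantified at sacrifice; mean ± SEM, n = 5 per group.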
# [10] = tested on: Mus musculus; test: Decrease in hepatic FASN mRNA level in high fat diet fed C57BL/6J mouse at 40 mg/kg, ip administered every 2 days for 11 weeks by qPCR analysis; format: functional, organism-based; outline: as §2
# [11] = tested on: Mus musculus; test: Effect on hepatic FASN mRNA level in normal chow diet fed C57BL/6J mouse at 40 mg/kg, ip administered every 2 days for 11 weeks by qPCR analysis; format: ADME, organism-based; settings: in vivo; outline: as §1
# [12] = tested on: Mus musculus; test: Decrease in hepatic ACC1 mRNA level in high fat diet fed C57BL/6J mouse at 40 mg/kg, ip administered every 2 days for 11 weeks by qPCR analysis; format: functional, organism-based; outline: as §2
# [13] = tested on: Mus musculus; test: Decrease in hepatic ACAT2 mRNA level in high fat diet fed C57BL/6J mouse at 40 mg/kg, ip administered every 2 days for 11 weeks by qPCR analysis; format: functional, organism-based; outline: as §2
# [14] = organism: Mus musculus; test: Inhibition of Wnt/beta-catenin/Axin signaling in mouse hepatocytes assessed as decrease in ACOT4 mRNA level at 5 uM by qPCR analysis; format: cell-based
# Outline: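 Normal mouse hepatocytes were treated with 5 μM compound, and lipogenic and gluconeogenic gene mRNA was measured by qPCR; mean ± S.D. of triplicates.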
# [15] = tested on: Mus musculus; test: Decrease in liver weight adjusted by body weight gain in high fat diet fed C57BL/6J mouse at 40 mg/kg, ip administered every 2 days for 11 weeks; format: functional, organism-based
# Outline: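 Male mice, 8 weeks old, 24–27 g, given a 45% kcal fat diet for 6 weeks, then dosed i.p. every 2 days in corn oil vehicle with the diet continued. Sacrifice was about 24 h after the last dose. Liver was examined by H&E. Liver and serum triglyceride were measured by kit. Serum chemistry was included, and liver/body weight ratio was calculated.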
# [16] = Toxicity in normal chow diet fed C57BL/6J mouse assessed as serum LDH level at 40 mg/kg, ip administered every 2 days for 11 weeks (reference value: 324 +/- 63.5 U/L); format: organism-based; settings: in vivo
# [17] = Inhibition of Wnt3a activated Wnt/beta-catenin signaling (unknown origin) expressed in HEK293 cells harboring TCF/LEF-responsive luciferase preincubated with cells followed by Wnt3a addition and measured after 24 hrs by luciferase reporter gene assay; format: cell-based; settings: Homo sapiens
# Outline: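 HEK293 cells stably carrying TOPFlash/GFP were plated at 2000/well in DMEM with 10% FBS and kept overnight at 37 °C. Compound was pin-transferred, then recombinant human Wnt-3a was added (200 ng/mL working stock). After 24 h at 37 °C, ONE-Glo luminescence was read after 30 min. IC50 is mean ± SE from three independent experiments.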
# [18] = tested on: HEK293; test: Inhibition of 25 to 50 mM LiCl activated Wnt/beta-catenin signaling (unknown origin) expressed in HEK293 cells harboring TCF/LEF-responsive luciferase at 0.1 uM preincubated with cells followed by LiCl addition and measured after 24 hrs by luciferase reporter gene assay; format: cell-based; settings: Homo sapiens
# [19] = tested on: Mus musculus; test: Effect on hepatic Glp1 mRNA level in normal chow diet fed C57BL/6J mouse at 40 mg/kg, ip administered every 2 days for 11 weeks by qPCR analysis; format: ADME, organism-based; settings: in vivo; outline: as §1
# [20] = Toxicity in high fat diet fed C57BL/6J mouse assessed as serum alkaline phosphatase level at 40 mg/kg, ip administered every 2 days for 11 weeks (reference value: 58.3 +/- 3.8 U/L); format: organism-based; settings: in vivo
# [21] = molecular target: Axin-1 (Homo sapiens) (UniProt O15169); test: Binding affinity to Axin1 (unknown origin) by SPR analysis
# [22] = Toxicity in normal chow diet fed C57BL/6J mouse assessed as serum BUN level at 40 mg/kg, ip administered every 2 days for 11 weeks (reference value: 19 +/- 1.8 mg/dl); format: organism-based; settings: in vivo
# [23] = tested on: HepG2; test: Inhibition of Wnt/beta-catenin deletion mutant signaling in human HepG2 cells at 50 nM after 24 hrs by luciferase reporter gene assay; format: cell-based
# Outline: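 HepG2 cells carry the CTNNB1 Δ25–140 deletion and were transfected with the TCF/LEF luciferase reporter constructs. Compound was applied and reporter luminescence measured; mean ± S.D., n = 3.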
# [24] = Inhibition of LiCl activated Wnt/beta-catenin signaling (unknown origin) expressed in HEK293 cells harboring TCF/LEF-responsive luciferase preincubated with cells followed by LiCl addition and measured after 24 hrs by luciferase reporter gene assay; format: cell-based; settings: Homo sapiens
# Outline: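 HEK293 cells carrying the TCF/LEF TOPFlash firefly luciferase reporter were stimulated with LiCl and treated with compound for 24 h. Luminescence was read, and IC50 was fitted from concentration–response data; mean ± S.D., n = 4.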
# [25] = tested on: Mus musculus; test: Decrease in hepatic ACOT4 mRNA level in high fat diet fed C57BL/6J mouse at 40 mg/kg, ip administered every 2 days for 11 weeks by qPCR analysis; format: functional, organism-based; outline: as §2
# Chain of Axin-1 (Homo sapiens) (O15169 whole entry): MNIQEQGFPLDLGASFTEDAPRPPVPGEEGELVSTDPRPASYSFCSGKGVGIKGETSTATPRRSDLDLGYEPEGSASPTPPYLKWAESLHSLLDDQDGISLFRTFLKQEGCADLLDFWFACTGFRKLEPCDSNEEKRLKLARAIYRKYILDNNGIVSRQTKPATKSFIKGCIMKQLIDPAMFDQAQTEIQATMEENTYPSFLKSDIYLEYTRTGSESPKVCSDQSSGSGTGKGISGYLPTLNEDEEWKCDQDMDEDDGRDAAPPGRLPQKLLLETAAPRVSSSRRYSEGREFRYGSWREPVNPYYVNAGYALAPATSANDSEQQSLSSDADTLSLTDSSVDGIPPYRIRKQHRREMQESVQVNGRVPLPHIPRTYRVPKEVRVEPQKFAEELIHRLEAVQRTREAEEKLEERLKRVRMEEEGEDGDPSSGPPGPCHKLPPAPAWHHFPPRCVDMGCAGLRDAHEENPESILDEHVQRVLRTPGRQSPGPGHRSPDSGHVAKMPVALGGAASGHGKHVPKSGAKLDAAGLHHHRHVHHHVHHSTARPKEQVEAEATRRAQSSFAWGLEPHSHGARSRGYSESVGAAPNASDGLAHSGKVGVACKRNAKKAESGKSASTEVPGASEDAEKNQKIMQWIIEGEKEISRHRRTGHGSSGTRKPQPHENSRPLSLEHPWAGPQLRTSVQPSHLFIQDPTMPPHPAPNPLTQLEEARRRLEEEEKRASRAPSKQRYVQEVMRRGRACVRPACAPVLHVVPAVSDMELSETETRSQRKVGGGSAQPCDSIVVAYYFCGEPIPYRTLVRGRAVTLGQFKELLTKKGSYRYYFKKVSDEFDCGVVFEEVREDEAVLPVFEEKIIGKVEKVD
smiles,measurement,setting,value
Cc1ccccc1-n1nnc(C(=O)Nc2ccc3ccccc3n2)c1C,Activity,[1],Non-Toxic
same,Activity,[2],0.2 mg/dL
same,Activity,[3],0.2 mg/dL
same,Ratio IC50,[4],1.7
same,Activity,[5],55 mg/dL
same,Activity,[6],94.8 U/L
same,inhibition,[7],Active
same,Activity,[8],69%
same,Activity,[9],Active
same,Activity,[10],Active
same,Activity,[11],Non-Toxic
same,Activity,[12],Active
same,Activity,[13],Active
same,inhibition,[14],Active
same,Activity,[15],Active
same,Activity,[16],190 U/L
same,IC50,[17],4.1 nM
same,inhibition,[18],Active
same,Activity,[19],Non-Toxic
same,Activity,[20],51 U/L
same,Activity,[21],inactive
same,Activity,[22],21.8 mg/dL
same,inhibition,[23],inactive
same,IC50,[24],6 nM
same,Activity,[25],Active
